Results as given in ChEMBL document CHEMBL1136724 (J Med Chem, 2003).

Assays:
[1] = target: Nitric oxide synthase, inducible (Homo sapiens, UniProt P35228); test: Inhibitory activity of compound against human inducible nitric oxide synthase
Nitric oxide synthase 3 = target: T1, Nitric oxide synthase 3 (Homo sapiens, UniProt P29474); test: Inhibitory activity against human endothelial nitric oxide synthase
T1 sequence (P29474 whole entry): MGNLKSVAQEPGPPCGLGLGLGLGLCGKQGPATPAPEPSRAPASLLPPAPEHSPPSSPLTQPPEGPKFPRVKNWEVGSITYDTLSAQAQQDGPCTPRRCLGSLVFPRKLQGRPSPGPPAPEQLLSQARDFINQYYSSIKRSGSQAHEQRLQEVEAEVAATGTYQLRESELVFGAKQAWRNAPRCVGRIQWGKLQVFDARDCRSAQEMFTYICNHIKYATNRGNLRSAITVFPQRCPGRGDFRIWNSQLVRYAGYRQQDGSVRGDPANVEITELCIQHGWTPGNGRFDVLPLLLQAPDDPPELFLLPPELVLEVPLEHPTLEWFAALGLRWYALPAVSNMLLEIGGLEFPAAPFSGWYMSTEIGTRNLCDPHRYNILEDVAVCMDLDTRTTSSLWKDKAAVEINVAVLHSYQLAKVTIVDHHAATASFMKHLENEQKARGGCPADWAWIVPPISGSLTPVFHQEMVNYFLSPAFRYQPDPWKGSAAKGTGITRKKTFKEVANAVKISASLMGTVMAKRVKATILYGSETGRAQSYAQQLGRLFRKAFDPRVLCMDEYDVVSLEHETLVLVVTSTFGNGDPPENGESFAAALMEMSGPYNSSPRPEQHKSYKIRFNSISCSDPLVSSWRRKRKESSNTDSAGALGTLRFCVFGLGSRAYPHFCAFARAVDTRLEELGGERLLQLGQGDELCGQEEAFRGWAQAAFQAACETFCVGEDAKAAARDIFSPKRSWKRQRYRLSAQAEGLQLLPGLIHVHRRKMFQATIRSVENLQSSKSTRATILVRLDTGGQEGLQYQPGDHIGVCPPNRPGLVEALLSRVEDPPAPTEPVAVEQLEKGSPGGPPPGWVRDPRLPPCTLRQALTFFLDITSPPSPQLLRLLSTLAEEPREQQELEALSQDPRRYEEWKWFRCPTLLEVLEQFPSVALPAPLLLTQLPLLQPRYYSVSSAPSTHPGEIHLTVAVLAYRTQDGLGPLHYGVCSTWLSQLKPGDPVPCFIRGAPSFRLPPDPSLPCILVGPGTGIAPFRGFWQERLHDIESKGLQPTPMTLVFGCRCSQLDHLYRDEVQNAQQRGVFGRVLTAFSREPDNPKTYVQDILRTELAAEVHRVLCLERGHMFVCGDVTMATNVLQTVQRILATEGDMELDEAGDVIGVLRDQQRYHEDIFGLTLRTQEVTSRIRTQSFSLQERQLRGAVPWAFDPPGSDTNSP

Nitric oxide synthase 1 [2] = target: T2, Nitric oxide synthase 1 (Homo sapiens, UniProt P29475); test: Inhibitory activity against human neuronal nitric oxide synthase
DLD-1 = test: Inhibitory activity against synthesis of inducible nitric oxide synthase by DLD-1 cells; assay type: functional, cell-based; conditions: Homo sapiens
How it was run: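 Intact human DLD-1 cells preincubated with a cytokine cocktail to induce NO production; inhibition of NO production measured; IC50 is the mean of at least two separate measurements.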

Rattus norvegicus [3] = test: Inhibition of LPS induced nitrite production in rat following 4 hr of oral administration; assay type: functional; conditions: read-out: ID50 (the source's name)
[4] = target: T3, Nitric oxide synthase 3 (Homo sapiens) (UniProt P29474); test: Inhibitory activity of 100 uM compound against human endothelial nitric oxide synthase; Range is […]%-[…]%
T3 sequence (whole entry): T1 sequence (P29474 whole entry)

Rattus norvegicus [5] = species: Rattus norvegicus; test: animal or person
[6] = Pharmacokinetic parameter pKa for amidine group of compound was evaluated; assay type: physicochemical
Nitric oxide synthase 1 [7] = target: T2, Nitric oxide synthase 1; test: Inhibitory activity of 100 uM compound against human neuronal nitric oxide synthase; range is […]%-[…]%; conditions: at 100 µM
[8] = target: T3, Nitric oxide synthase 3 (Homo sapiens); test: Inhibitory activity of 100 uM compound against human endothelial nitric oxide synthase; range is […]%-[…]%; conditions: at 100 µM
Nitric oxide synthase 1 [9] = target: T2, Nitric oxide synthase 1; test: Inhibitory activity of 100 uM compound against human neuronal nitric oxide synthase; Range is […]%-[…]%
[10] = target: T3, Nitric oxide synthase 3 (Homo sapiens); test: Inhibitory activity of 100 uM compound against human endothelial nitric oxide synthase

Nitric oxide synthase, inducible, sequence (P35228 whole entry): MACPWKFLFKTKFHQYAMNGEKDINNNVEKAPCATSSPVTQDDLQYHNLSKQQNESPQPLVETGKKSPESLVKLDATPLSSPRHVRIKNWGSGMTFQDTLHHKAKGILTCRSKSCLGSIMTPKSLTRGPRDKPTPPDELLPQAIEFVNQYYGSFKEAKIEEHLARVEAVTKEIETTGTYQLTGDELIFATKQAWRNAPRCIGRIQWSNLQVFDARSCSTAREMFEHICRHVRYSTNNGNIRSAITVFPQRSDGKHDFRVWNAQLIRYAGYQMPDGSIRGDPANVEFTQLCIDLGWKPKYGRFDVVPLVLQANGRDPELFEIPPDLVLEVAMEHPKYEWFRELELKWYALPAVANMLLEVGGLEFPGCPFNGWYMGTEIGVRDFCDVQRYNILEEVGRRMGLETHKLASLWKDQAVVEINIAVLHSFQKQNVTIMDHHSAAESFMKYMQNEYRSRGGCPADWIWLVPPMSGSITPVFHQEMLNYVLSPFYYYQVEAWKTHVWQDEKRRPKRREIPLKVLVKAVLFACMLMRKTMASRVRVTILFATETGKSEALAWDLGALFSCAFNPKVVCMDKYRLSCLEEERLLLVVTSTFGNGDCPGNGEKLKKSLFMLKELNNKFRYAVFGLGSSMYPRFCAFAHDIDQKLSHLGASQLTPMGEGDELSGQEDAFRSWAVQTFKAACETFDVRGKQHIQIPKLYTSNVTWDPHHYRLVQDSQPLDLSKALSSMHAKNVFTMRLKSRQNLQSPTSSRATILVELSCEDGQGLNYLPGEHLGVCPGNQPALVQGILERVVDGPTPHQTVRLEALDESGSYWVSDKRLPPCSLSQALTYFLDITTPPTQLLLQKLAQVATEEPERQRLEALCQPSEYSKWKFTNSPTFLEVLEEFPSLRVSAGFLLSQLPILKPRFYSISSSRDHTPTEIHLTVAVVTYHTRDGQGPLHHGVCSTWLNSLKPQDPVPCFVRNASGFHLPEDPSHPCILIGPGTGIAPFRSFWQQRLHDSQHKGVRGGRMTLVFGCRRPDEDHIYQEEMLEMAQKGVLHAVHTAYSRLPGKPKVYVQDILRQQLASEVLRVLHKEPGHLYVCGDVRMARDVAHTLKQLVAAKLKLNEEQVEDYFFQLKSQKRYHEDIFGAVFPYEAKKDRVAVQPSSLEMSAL
T2 sequence (P29475 whole entry): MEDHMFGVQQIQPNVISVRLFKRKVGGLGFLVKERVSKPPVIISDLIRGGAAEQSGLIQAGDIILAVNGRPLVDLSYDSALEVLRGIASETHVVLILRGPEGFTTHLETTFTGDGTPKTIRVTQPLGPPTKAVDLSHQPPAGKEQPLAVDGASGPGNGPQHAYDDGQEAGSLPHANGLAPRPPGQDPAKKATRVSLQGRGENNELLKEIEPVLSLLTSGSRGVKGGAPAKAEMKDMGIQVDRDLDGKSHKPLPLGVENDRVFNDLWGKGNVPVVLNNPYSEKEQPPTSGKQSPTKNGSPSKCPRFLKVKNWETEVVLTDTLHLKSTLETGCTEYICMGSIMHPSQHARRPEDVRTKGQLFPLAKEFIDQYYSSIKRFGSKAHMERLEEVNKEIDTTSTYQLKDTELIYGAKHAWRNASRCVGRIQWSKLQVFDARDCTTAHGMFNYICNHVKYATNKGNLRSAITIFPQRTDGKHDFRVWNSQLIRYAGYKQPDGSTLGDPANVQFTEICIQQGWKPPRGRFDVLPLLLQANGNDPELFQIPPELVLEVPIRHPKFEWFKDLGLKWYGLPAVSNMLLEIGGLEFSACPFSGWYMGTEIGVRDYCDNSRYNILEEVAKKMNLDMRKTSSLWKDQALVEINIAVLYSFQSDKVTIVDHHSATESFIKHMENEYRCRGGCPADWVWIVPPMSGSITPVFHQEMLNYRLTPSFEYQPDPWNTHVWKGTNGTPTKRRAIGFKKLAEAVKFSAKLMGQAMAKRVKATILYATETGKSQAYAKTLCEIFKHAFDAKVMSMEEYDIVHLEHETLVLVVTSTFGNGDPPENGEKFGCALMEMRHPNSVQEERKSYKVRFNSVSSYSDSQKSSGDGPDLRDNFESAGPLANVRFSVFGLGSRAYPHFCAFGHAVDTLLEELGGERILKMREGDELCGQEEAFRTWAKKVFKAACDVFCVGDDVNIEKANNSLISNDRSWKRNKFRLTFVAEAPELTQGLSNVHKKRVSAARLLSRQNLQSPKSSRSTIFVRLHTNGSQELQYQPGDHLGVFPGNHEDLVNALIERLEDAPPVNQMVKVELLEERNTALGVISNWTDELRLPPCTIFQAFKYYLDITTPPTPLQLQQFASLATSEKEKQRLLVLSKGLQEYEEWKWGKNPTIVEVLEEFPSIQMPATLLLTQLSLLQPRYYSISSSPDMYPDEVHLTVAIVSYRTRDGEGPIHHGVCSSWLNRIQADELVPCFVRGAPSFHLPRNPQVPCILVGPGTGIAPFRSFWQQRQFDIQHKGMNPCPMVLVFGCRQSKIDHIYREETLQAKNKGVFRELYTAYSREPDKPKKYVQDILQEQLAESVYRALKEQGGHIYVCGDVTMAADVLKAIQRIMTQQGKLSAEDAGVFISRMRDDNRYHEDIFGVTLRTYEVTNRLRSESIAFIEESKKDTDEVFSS

SMILES | IC50 [1] [µM] | IC50 (Nitric oxide synthase 1 [2]) [µM] | IC50 (DLD-1) [µM] | ED50 (Rattus norvegicus [3]) [µmol/kg] | further results
NC1=NC(c2ccco2)Nc2ccccc21 (configuration not stated) | 0.2 | – | – | – | –
NC1=NC2(CCNCC2)Nc2ccccc21 | ~50 | – | – | – | –
CCOC(=O)N1CCC2(CC1)N=C(N)c1sccc1N2 | 0.3 | 50 | > 500 | – | IC50 (Nitric oxide synthase 3): 100 µM
NC1=NC(c2ccccc2)Nc2ccccc21 (configuration not stated) | 2.5 | – | – | – | –
COC(=O)[C@@H](N)CCCNC(=N)N[N+](=O)[O-] [L-NAME] | – | 0.15 | > 300 | > 300 | –
CCC1(C)N=C(N)c2ccccc2N1 (configuration not stated) | 32 | – | – | – | –
NC1=NC(c2cccs2)Nc2ccccc21 (configuration not stated) | 0.4 | – | – | – | –
NC1=NC(c2ccco2)Nc2c(F)ccc(F)c21 (configuration not stated) | 0.002 | 0.06 | 0.2 | 16 | IC50 (Nitric oxide synthase 3): 0.18 µM
CC(=N)NCCCC[C@H](N)C(=O)O [L-NIL] | 0.1 | 1.5 | 2.8 | 9 | IC50 (Nitric oxide synthase 3): 2.6 µM
CC1(C)N=C(N)c2ccccc2N1 | 52 | – | – | – | –
N#Cc1ccc(C(=O)N2CCC3(CC2)N=C(N)c2c(F)cccc2N3)cc1 | 0.027 | 12 | 4.5 | 14 | inhibition [4]: 50%; pKa [6]: 9.1
CC1N=C(N)c2ccccc2N1 (configuration not stated) | 9.8 | – | – | – | –
N=C(N)NN [PIMAGEDINE] | 3.9 | 5.9 | > 1000 | – | IC50 (Nitric oxide synthase 3): 100 µM
N#Cc1ccc(C(=O)N2CCC3(CC2)N=C(N)c2c(F)ccc(F)c2N3)cc1 | 0.048 | 3.3 | 1.6 | 3 | inhibition [4]: 50%; pKa [6]: 8.4
NC1=NC(c2ccc(F)cc2)Nc2cccc(F)c21 (configuration not stated) | 0.05 | 3.5 | 4 | > 30 | inhibition [10]: < 25%

More lines, main results first:

IC50 [1] [µM] | IC50 (Nitric oxide synthase 1 [2]) [µM] | IC50 (DLD-1) [µM] | SMILES | ED50 (Rattus norvegicus [3]) [µmol/kg] | further results
1.1 | – | – | NC1=NC(C2CC2)Nc2ccccc21 (configuration not stated) | – | –
– | – | 0.9 | N#Cc1ccc(C(=O)N2CCC3(CC2)N=C(N)c2c(F)ccc(F)c2N3)cn1 | 3 | inhibition [4]: 50%; ED50 (Rattus norvegicus [5]): ~10 µmol/kg
0.035 | 40 | 9.6 | CCOC(=O)N1CCC2(CC1)N=C(N)c1c(F)cccc1N2 | – | IC50 (Nitric oxide synthase 3): 100 µM
0.9 | – | – | CCC1N=C(N)c2ccccc2N1 (configuration not stated) | – | –
0.047 | – | 9.2 | CCOC(=O)N1CCC2(CC1)N=C(N)c1c(Cl)cccc1N2 | – | inhibition (Nitric oxide synthase 1 [7]): 50%; inhibition [8]: 50%
0.039 | – | 11 | CSCCOC(=O)N1CCC2(CC1)N=C(N)c1c(F)cccc1N2 | – | inhibition [4]: 50%; inhibition (Nitric oxide synthase 1 [9]): 50%
– | – | 21 | CNC(=N)NCCC[C@H](N)C(=O)O [TILARGININE] | 700 | –
4.5 | – | – | NC1=NC(C2CCCC2)Nc2ccccc21 (configuration not stated) | – | –
0.067 | 70 | 12 | NC1=NC2(CCN(C(=O)c3ccsc3)CC2)Nc2cccc(F)c21 | – | inhibition [10]: < 25%
40 | – | – | NC1=NCNc2ccccc21 | – | –
0.02 | 1 | 1.2 | NC1=NC(C2CCC2)Nc2cccc(F)c21 (configuration not stated) | > 30 | IC50 (Nitric oxide synthase 3): 4.6 µM
1.1 | – | – | NC1=NC(C2CCC2)Nc2ccccc21 (configuration not stated) | – | –
